Converted amounts (≈) assume the structure as drawn.
Tests used:
Staphylococcus aureus [1] = assay: Antimicrobial activity against methicillin-resistant Staphylococcus aureus isolate NTUH4722 after 18 to 24 hrs by alamar blue assay; assay type: functional
In short: (§1)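 Broth microdilution per NCCLS standard, Mueller-Hinton broth, 8-point twofold dilutions; exponentially growing cells at 5 10^5 cells/ml with compound, 18–24 h at 37 C; 20% Alamar blue added, fluorescence read; MIC90 taken as lowest concentration preventing at least 90% growth.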

Staphylococcus aureus [2] = assay: Antimicrobial activity against oxacillin- and methicillin-resistant Staphylococcus aureus isolate Sa-OXA-R2 after 18 to 24 hrs by alamar blue assay; assay type: functional; in short: as §1
Staphylococcus aureus [3] = assay: Antimicrobial activity against methicillin-resistant Staphylococcus aureus ATCC 33592 after 18 to 24 hrs by alamar blue assay; assay type: functional; conditions: Staphylococcus aureus, ATCC 33592; read-out: MIC; in short: as §1
Staphylococcus aureus [4] = assay: Antimicrobial activity against Staphylococcus aureus ATCC 29213 after 18 to 24 hrs by alamar blue assay
Acinetobacter baumannii = assay: Antimicrobial activity against Acinetobacter baumannii ATCC 49139 after 18 to 24 hrs by alamar blue assay; assay type: functional; conditions: Acinetobacter baumannii, ATCC 49139; read-out: MIC
In short: (§2)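 Broth microdilution per NCCLS in Mueller-Hinton broth, 8-point twofold dilutions, 384-well format. Exponential-phase cells at 5 × 10^5 cells/ml incubated with compound 18–24 h at 37 °C, then 20% Alamar blue added and fluorescence read. MIC90 taken as the lowest concentration preventing at least 90% bacterial growth.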

[5] = test system: Stenotrophomonas maltophilia; assay: Antimicrobial activity against Stenotrophomonas maltophilia ATCC 13637 after 18 to 24 hrs by alamar blue assay; assay type: functional; conditions: Stenotrophomonas maltophilia, ATCC 13637; read-out: MIC; in short: as §2
[6] = test system: Mycolicibacterium smegmatis; assay: Antimicrobial activity against Mycobacterium smegmatis BCRC 11565 after 18 to 24 hrs by alamar blue assay; assay type: functional; conditions: Mycolicibacterium smegmatis, BCRC 11565; read-out: MIC; in short: as §2
Pseudomonas aeruginosa = assay: Antimicrobial activity against Pseudomonas aeruginosa ATCC 25619 after 18 to 24 hrs by alamar blue assay; assay type: functional; conditions: Pseudomonas aeruginosa, ATCC 25619; read-out: MIC; in short: as §2
Escherichia coli = assay: Antimicrobial activity against Escherichia coli ATCC […] after 18 to 24 hrs by alamar blue assay; assay type: functional; conditions: Escherichia coli; read-out: MIC; in short: as §2
Serratia marcescens = assay: Antimicrobial activity against Serratia marcescens ATCC 14756 after 18 to 24 hrs by alamar blue assay; assay type: functional; conditions: Serratia marcescens, ATCC 14756; read-out: MIC; in short: as §2
Bacillus subtilis = assay: Antimicrobial activity against Bacillus subtilis ATCC 23857 after 18 to 24 hrs by alamar blue assay; assay type: functional; in short: as §2

Structure (SMILES)	MIC (Staphylococcus aureus [1]) [µg/mL]	MIC (Staphylococcus aureus [2]) [µg/mL]	MIC (Staphylococcus aureus [3]) [µg/mL]	MIC (Staphylococcus aureus [4]) [µg/mL]	MIC (Acinetobacter baumannii) [µg/mL]	MIC [5] [µg/mL]	MIC [6] [µg/mL]	MIC (Pseudomonas aeruginosa) [µg/mL]	MIC (Escherichia coli) [µg/mL]	MIC (Serratia marcescens) [µg/mL]	MIC (Bacillus subtilis) [µg/mL]
Cc1ccc(NS(=O)(=O)c2ccc3c(c2)NCC(C)C(=O)S3)c(C)c1 (stereo not given)	16 (≈ 42.5 µM)	> 64	2 (≈ 5.31 µM)	2 (≈ 5.31 µM)	> 256	> 256	> 64	> 256	> 256	> 256	< 0.03
O=C1c2ccc([N+](=O)[O-])c3c([N+](=O)[O-])ccc(c23)C(=O)N1c1ccccc1	1.25 (≈ 3.44 µM)	1.25 (≈ 3.44 µM)	2.5 (≈ 6.88 µM)	2.5 (≈ 6.88 µM)	> 256	> 256	4 (≈ 11 µM)	> 256	> 256	> 256	4 (≈ 11 µM)
Cc1c(CC(=O)NCCCC(=O)O)c(=O)oc2c(C)c3occ(-c4ccc(Cl)cc4)c3cc12	2.5 (≈ 5.34 µM)	2.5 (≈ 5.34 µM)	2.5 (≈ 5.34 µM)	2.5 (≈ 5.34 µM)	> 256	> 256	1 (≈ 2.14 µM)	> 256	> 256	> 256	> 64
O=C(Nc1nnc(-c2ccc(Cl)cc2)o1)c1ccc(C(F)(F)F)cc1	1.5 (≈ 4.08 µM)	1.5 (≈ 4.08 µM)	1.5 (≈ 4.08 µM)	3 (≈ 8.16 µM)	> 256	> 256	0.5 (≈ 1.36 µM)	> 256	> 256	> 256	0.5 (≈ 1.36 µM)
O=C1c2cccc3cccc(c23)C(=O)N1CCN1CCN(CCc2ccccc2)CC1	16 (≈ 38.7 µM)	0.5 (≈ 1.21 µM)	1 (≈ 2.42 µM)	1 (≈ 2.42 µM)	> 256	> 256	4 (≈ 9.67 µM)	> 256	> 256	> 256	4 (≈ 9.67 µM)
CCOC(=O)c1c(NC(=O)c2ccc([N+](=O)[O-])o2)sc2c1CCN(C(C)=O)C2	1 (≈ 2.45 µM)	1 (≈ 2.45 µM)	4 (≈ 9.82 µM)	1 (≈ 2.45 µM)	12 (≈ 29.5 µM)	32 (≈ 78.5 µM)	0.5 (≈ 1.23 µM)	128 (≈ 314 µM)	256 (≈ 628 µM)	32 (≈ 78.5 µM)	0.06 (≈ 0.147 µM)
O=C1c2cc([N+](=O)[O-])cc3cc([N+](=O)[O-])cc(c23)C(=O)N1Nc1ccc(Cl)cc1	2.5 (≈ 6.06 µM)	2.5 (≈ 6.06 µM)	2.5 (≈ 6.06 µM)	2.5 (≈ 6.06 µM)	> 256	> 256	4 (≈ 9.69 µM)	> 256	> 256	> 256	4 (≈ 9.69 µM)
CC[C@@H](C)[C@H](NC(=O)Cc1c(C)c2cc3c(-c4ccc(Cl)cc4)coc3c(C)c2oc1=O)C(=O)O	2.5 (≈ 5.04 µM)	2.5 (≈ 5.04 µM)	2.5 (≈ 5.04 µM)	2.5 (≈ 5.04 µM)	> 256	> 256	1 (≈ 2.02 µM)	> 256	> 256	> 256	> 64
CCOc1ccccc1N(C)S(=O)(=O)c1ccc2c(c1)NC(=O)C(C)S2 (stereo not given)	8 (≈ 20.4 µM)	> 64	8 (≈ 20.4 µM)	4 (≈ 10.2 µM)	> 256	> 256	> 64	> 256	> 256	> 256	< 0.03
O=C(Nc1ccc(Cl)cc1)c1cc(Br)cc(Br)c1O	1 (≈ 2.47 µM)	1 (≈ 2.47 µM)	4 (≈ 9.87 µM)	1 (≈ 2.47 µM)	16 (≈ 39.5 µM)	16 (≈ 39.5 µM)	0.5 (≈ 1.23 µM)	16 (≈ 39.5 µM)	8 (≈ 19.7 µM)	16 (≈ 39.5 µM)	< 0.03

Source: ChEMBL document CHEMBL1629439, “High-throughput identification of antibacterials against methicillin-resistant Staphylococcus aureus (MRSA) and the transglycosylase” (Bioorg Med Chem, 2010)
